The source of these data is ChEMBL document CHEMBL1773060, “Two-step synthesis of novel, bioactive derivatives of the ubiquitous cofactor nicotinamide adenine dinucleotide (NAD)” (J Med Chem, 2011).

The structures appear in SMILES notation.

The first test deals with T1, NAD-dependent protein deacetylase sirtuin-1 (Homo sapiens, UniProt Q96EB6).
T1 sequence (Q96EB6 whole entry): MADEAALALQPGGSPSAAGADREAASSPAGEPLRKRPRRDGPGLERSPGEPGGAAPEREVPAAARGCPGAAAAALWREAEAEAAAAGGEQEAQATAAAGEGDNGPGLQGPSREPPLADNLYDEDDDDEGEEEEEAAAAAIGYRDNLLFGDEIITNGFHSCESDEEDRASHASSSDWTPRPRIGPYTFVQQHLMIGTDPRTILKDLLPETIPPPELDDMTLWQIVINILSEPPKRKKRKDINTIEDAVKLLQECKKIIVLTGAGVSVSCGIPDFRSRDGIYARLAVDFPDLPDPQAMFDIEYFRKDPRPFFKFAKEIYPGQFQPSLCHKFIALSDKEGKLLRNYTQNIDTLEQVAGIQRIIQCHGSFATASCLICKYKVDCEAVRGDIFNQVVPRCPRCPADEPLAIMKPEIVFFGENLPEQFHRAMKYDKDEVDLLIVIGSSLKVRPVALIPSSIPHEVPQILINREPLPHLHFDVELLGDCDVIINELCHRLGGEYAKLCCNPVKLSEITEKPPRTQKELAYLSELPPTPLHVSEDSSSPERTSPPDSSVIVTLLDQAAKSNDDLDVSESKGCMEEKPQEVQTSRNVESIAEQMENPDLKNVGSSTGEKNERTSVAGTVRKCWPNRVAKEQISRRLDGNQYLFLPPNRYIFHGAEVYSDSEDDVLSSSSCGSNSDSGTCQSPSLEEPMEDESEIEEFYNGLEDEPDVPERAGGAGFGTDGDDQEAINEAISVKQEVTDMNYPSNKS
Briefly: Inhibition of human recombinant GST-tagged SIRT1 after 4 hrs by homogeneous fluorescent deacetylase assay. The method in brief: (§1)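 Recombinant enzyme incubated with Z-(Ac)Lys-AMC (10.5 μM), NAD (500 μM) and inhibitor added from DMSO stock, 4 h at 37 °C. Enzyme amount set for 10–30% substrate conversion without inhibitor. Trypsin (1 mg/mL) plus nicotinamide (8 mM) added, 20 min at 37 °C. Fluorescence read at ex 390/em 460 nm. Inhibition calculated from remaining substrate versus no-inhibitor control. Run at least in duplicate.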
As a reminder, the IC50 is the concentration that gives 50% inhibition. On to `Nc1ncnc2c1nc(-c1ccccc1)n2[C@@H]1O[C@H](COP(=O)(O)O)[C@@H](O)[C@H]1O`, for which the IC50 worked out at 31 µM.

A further test concerns the target T2, NAD-dependent protein deacetylase sirtuin-2 (Homo sapiens, UniProt Q8IXJ6).
T2 sequence (Q8IXJ6 whole entry): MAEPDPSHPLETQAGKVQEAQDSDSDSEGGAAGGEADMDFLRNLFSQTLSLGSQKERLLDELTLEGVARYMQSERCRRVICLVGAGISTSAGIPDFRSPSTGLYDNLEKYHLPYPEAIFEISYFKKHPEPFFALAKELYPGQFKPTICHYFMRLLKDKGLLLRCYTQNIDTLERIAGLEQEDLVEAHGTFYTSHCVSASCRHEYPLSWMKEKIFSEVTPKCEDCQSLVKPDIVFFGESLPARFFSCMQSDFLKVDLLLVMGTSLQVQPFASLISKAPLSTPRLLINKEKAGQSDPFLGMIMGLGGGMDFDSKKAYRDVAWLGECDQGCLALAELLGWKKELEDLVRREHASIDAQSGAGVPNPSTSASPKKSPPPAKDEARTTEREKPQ
As to the kind of experiment: Inhibition of human recombinant N-terminally His6-tagged SIRT2 after 4 hrs by homogeneous fluorescent deacetylase assay. In a few lines:
as §1
Turning to `Nc1ncnc2c1nc(-c1ccccc1)n2[C@@H]1O[C@H](COP(=O)(O)O)[C@@H](O)[C@H]1O`, the IC50 was 29 µM. On the same count and under the same terms, for `NC(=O)c1ccc[n+]([C@@H]2O[C@H](COP(=O)([O-])OP(=O)(O)OC[C@H]3O[C@@H](n4c(Br)nc5c(N)ncnc54)[C@H](O)[C@@H]3O)[C@@H](O)[C@H]2O)c1` the value was 28 µM.

On to `NC(=O)c1ccc[n+]([C@@H]2O[C@H](COP(=O)([O-])OP(=O)(O)OC[C@H]3O[C@@H](n4c(-c5ccccc5)nc5c(N)ncnc54)[C@H](O)[C@@H]3O)[C@@H](O)[C@H]2O)c1`, for which the IC50 worked out at 123 µM.

With `NC(=O)c1ccc[n+]([C@@H]2O[C@H](COP(=O)([O-])OP(=O)(O)OC[C@H]3O[C@@H](n4c(-c5ccc(Cl)cc5)nc5c(N)ncnc54)[C@H](O)[C@@H]3O)[C@@H](O)[C@H]2O)c1`, the IC50 was determined as 35 µM. With `COc1ccc(-c2nc3c(N)ncnc3n2[C@@H]2O[C@H](COP(=O)(O)OP(=O)([O-])OC[C@H]3O[C@@H]([n+]4cccc(C(N)=O)c4)[C@H](O)[C@@H]3O)[C@@H](O)[C@H]2O)cc1`, the IC50 was 43 µM.

Take `Cc1ccc(-c2nc3c(N)ncnc3n2[C@@H]2O[C@H](COP(=O)(O)OP(=O)([O-])OC[C@H]3O[C@@H]([n+]4cccc(C(N)=O)c4)[C@H](O)[C@@H]3O)[C@@H](O)[C@H]2O)cc1`: the IC50 stood at 52 µM.
